Assay results as given in ChEMBL document CHEMBL3243939, “Derivatives of 1,3-disubstituted 2,4(1H,3H)-quinazolinediones as possible peripheral vasodilators or antihypertensive agents” (1979).
In brackets after ≈: the same amount, converted by molar mass.

Experiments:
Oryctolagus cuniculus = organism: Oryctolagus cuniculus; experiment: Blockade of alpha-adrenergic receptor in rabbit aortic strips assessed as reduction of epinephrine-induced response
Outline: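 Rabbit aortic strip sensitized by repeated exposure to 0.01 mcg/mL epinephrine. Responses to this concentration were compared before and after 200 s incubation with rising compound concentrations. Percent blockade was calculated at each concentration. ED50, the concentration blocking the response by 50%, was extrapolated from the concentration-response curve.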

Rattus norvegicus = experiment: Antihypertensive activity in Wistar rat assessed as decrease of systolic blood pressure at 31 mg/kg, po up to 8 hrs; assay type: functional, Artery
Outline: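 Renal hypertension in female Wistar rats: figure-of-eight ligature on one kidney, other kidney removed. Rats with systolic pressure above 160 mmHg used, groups of ten. Tail-cuff occlusion with pulse detector measured systolic pressure before and 2, 4, 6, 8 h after a 31 mg/kg oral dose. Value is the mean decrease over 8 h ± standard error.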

Canis familiaris = experiment: Vasodilatory activity in dog assessed as increase of femoral blood flow by 100 mL/min administered as intraarterially; assay type: functional, Canis lupus familiaris
Outline: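 Pentobarbital-anesthetized dogs with an electromagnetic flowmeter sensor around a femoral artery. Compound was injected intraarterially through a branch vessel at increasing doses, and the peak flow increase after each dose was recorded. ED100, the dose raising flow 100 mL/min above control, was extrapolated from the dose-response curve.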

| SMILES | ED50 (Oryctolagus cuniculus) [µg/mL] | Activity (Rattus norvegicus) [mmHg] | ED100 (Canis familiaris) [µg] |
| --- | --- | --- | --- |
| CN(C)CCCN1C(=O)C(CCCCCCCN2CCN(c3ccccc3)CC2)C(=O)c2ccccc21.CO.O=C(O)C(=O)O (configuration not stated) | 0.64 | 12 | 205 |
| COc1ccc(Cc2nccc3cc(OC)c(OC)cc23)cc1OC [PAPAVERINE] |  |  | 1825 |
| Cc1ccc(N(CC2=NCCN2)c2cccc(O)c2)cc1 [PHENTOLAMINE] | 0.03 (≈ 0.107 µM) | 45 | 117 |
